Reference: ChEMBL document CHEMBL5055621, “Synthesis and Characterization of the Novel Rodent-Active and CNS-Penetrant P2X7 Receptor Antagonist Lu AF27139” (J Med Chem, 2021)
pIC50, pKi: −log10 of the molar value.

Tests used:
[1] = system: Mus musculus; assay: Toxicity in C57BL/6NCrl mouse assessed as histological changes up to 100 mg/kg, po bid by 14 days exploratory toxicology study; format: organism-based; details: in vivo, 336 h, time 14 day
In short: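 Exploratory 14-day repeat oral toxicity study in mice with dosing twice daily (bid) up to 100 mg/kg. Endpoints were macroscopic pathology, histology and hematology.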

[2] = Free plasma concentration in rat at 10 mg/kg, po after 2 hrs by ex vivo equilibrium dialysis; format: ADME, organism-based
In short: (§1)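 Male Sprague–Dawley rats were dosed orally at 1–100 mg/kg, and total plasma concentration was measured at 1 and 2 h. This was multiplied by fraction unbound from ex vivo equilibrium dialysis; mean ± SEM, n = 3 animals.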

[3] = Free plasma concentration in rat at 3 mg/kg, po after 2 hrs by ex vivo equilibrium dialysis; format: ADME, organism-based; in short: as §1
[4] = Inhibition of BzATP-induced IL-1beta in mouse primary microglia cells primed with LPS measured after repeated BzATP treatment by microplate reader; format: functional, tissue-based
In short: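 Cortical microglia from rat (P3 pups) or mouse were plated 1 day before assay and primed with 3 EU/mL LPS for 3.5 h. Compound was added for 30 min, then BzATP (1 mM) for 30 min at 37 °C. IL-1β was measured by MesoScale assay, normalised to BCA protein, and given as mean ± SD.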

[5] = Tmax in female mouse at 100 mg/kg, po after 14 days; details: in vivo
[6] = Tmax in male rat at 150 mg/kg, po after 7 days; format: ADME, organism-based; details: in vivo, time 7 day
[7] = target: T1, P2X purinoceptor 7 (Rattus norvegicus, UniProt Q64663); assay: Displacement of [3H]-A-804598 from rat P2X7 receptor expressed in HEK293 cell membrane by in vitro binding assay; format: cell membranes
T1 sequence (Q64663 whole entry): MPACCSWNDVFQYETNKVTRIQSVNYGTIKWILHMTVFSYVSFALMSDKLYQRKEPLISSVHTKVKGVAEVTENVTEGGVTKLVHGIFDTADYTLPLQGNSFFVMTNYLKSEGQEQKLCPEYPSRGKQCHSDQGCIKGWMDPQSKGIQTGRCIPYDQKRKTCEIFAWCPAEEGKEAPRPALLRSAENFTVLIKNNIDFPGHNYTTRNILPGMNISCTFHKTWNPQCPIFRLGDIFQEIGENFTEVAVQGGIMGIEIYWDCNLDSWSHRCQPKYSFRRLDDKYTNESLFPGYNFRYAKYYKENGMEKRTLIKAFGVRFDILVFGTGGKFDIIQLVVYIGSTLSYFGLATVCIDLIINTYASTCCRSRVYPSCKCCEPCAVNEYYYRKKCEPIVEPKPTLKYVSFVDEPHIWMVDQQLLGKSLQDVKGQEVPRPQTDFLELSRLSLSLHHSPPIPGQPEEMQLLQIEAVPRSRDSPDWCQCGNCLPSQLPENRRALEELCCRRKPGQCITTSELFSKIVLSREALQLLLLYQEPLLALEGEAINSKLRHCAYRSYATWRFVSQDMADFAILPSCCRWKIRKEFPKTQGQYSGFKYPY

[8] = target: T2, Cytochrome P450 1A2 (Homo sapiens, UniProt P05177); assay: Time dependent inhibition of CYP1A2 (unknown origin) upto 25 uM; format: ADME
T2 sequence (P05177 whole entry): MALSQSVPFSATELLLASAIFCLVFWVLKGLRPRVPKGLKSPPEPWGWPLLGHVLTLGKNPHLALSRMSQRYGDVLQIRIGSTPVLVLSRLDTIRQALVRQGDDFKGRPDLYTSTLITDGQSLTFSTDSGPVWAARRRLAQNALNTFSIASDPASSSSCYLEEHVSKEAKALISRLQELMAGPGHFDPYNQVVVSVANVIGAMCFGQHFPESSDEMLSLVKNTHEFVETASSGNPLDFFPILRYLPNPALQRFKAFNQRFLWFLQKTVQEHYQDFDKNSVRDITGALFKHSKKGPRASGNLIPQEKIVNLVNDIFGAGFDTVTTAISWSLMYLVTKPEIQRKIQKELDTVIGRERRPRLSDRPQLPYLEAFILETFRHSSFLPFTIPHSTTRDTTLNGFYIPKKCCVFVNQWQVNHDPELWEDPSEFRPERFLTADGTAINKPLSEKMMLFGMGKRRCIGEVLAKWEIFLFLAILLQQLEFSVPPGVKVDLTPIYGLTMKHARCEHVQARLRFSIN

[9] = Cmax in rat at 2 mg/kg, po; format: ADME, organism-based; design: dose 2 mg/kg, route po; details: in vivo
In short: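 Rats received 1 mg/kg iv or 2 mg/kg po. The plasma concentration–time profile was analysed by a noncompartmental model to give half-life, Cmax, Tmax and absolute oral bioavailability.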

[10] = target: T3, Cytochrome P450 2B6 (Homo sapiens, UniProt P20813); assay: Time dependent inhibition of CYP2B6 (unknown origin) upto 25 uM; format: ADME
T3 sequence (P20813 whole entry): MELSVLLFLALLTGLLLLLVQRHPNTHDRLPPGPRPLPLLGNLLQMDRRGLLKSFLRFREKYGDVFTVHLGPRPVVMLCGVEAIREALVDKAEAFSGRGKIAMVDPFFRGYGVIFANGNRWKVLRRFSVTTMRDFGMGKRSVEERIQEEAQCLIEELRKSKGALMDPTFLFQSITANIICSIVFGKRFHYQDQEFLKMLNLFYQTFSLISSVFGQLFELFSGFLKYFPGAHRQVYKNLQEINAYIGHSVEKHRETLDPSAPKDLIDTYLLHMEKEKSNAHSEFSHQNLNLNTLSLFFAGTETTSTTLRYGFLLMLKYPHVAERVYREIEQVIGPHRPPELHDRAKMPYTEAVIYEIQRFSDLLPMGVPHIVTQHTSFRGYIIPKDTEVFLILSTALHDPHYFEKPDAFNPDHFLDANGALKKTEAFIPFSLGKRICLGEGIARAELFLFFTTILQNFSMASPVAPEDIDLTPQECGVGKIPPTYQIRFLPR

[11] = target: T2, Cytochrome P450 1A2; assay: Inhibition of CYP1A2 (unknown origin) upto 25 uM; format: ADME
[12] = Efflux ratio of permeability across basolateral to apical side over apical to basolateral side in MDCK2-MDR1 cells; format: ADME, cell-based, Canis lupus familiaris; details: dog, MDCK-MDR1
In short: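 MDR1-MDCK monolayers; permeability measured in both A-to-B and B-to-A directions, in triplicate. Efflux ratio taken as B:A over A:B permeation.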

[13] = system: THP-1; assay: Antiinflammatory activity against human THP-1 cells assessed as reduction in LPS and BzATP-induced IL-1beta release measured after 50 mins by microplate reader; format: functional, cell-based; details: THP-1, 50 min
In short: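 THP-1 cells were differentiated with IFN-γ 10 ng/mL for 48 h and primed with LPS (100 ng/mL final) for 3.5 h at 10k cells/well. Compound was added for 20 min, then BzATP (1 mM final) for 30 min at 37 °C. Supernatant IL-1β was read by human AlphaLISA.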

[14] = Cmax in female mouse at 100 mg/kg, po administered as single dose; details: in vivo
[15] = target: Cytochrome P450 2C19 (Homo sapiens, UniProt P33261); assay: Inhibition of CYP2C19 (unknown origin) upto 25 uM; format: ADME
[16] = AUC (0 to 8 hrs) in female mouse at 100 mg/kg, po administered as single dose; details: in vivo

Sequence of Cytochrome P450 2C19 (P33261 whole entry): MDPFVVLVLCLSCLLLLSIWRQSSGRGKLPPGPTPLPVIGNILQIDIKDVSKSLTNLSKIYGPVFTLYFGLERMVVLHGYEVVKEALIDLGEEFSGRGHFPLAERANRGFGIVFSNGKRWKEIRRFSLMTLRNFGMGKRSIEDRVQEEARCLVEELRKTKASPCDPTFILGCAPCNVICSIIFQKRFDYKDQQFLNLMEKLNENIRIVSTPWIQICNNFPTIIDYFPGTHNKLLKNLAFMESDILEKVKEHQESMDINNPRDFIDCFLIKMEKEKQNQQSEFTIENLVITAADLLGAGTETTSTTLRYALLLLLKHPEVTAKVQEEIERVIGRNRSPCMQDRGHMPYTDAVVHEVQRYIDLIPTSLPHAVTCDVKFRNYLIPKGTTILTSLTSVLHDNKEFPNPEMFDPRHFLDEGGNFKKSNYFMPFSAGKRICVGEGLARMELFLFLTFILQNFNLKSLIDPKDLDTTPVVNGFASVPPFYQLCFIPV

Cp(f) [2]: 164 nM
Cp(f) [3]: 91.4 nM
pIC50 [4]: 7.59
Tmax [5]: 1 h
Tmax [6]: 4 h
pKi [7]: 7.89
TDI [8]: Not Active
Cmax [9]: 2700 nM
TDI [10]: Not Active
inhibition (INH) [11]: Not Active
efflux ratio [12]: 0.81
pIC50 [13]: 7.42
Cmax [14]: 140 µM
inhibition (INH) [15]: Not Active
AUC(0-t) at 8 h [16]: 399 µM·h
SMILES: O=C(NC[C@H](c1ccc(Cl)cc1)N1CCOCC1)c1sc(-c2ncccn2)nc1C(F)(F)F
Activity [1]: Non-Toxic
